pIC50: −log10 of the molar value. Values after ≈ are worked out from the molar mass of the structure shown.
Legend:
[1] = biological target: T1, Potassium voltage-gated channel subfamily A member 5 (Homo sapiens, UniProt P22460); test: Inhibition of Kv1.5 channel mediated delayed rectifier potassium current at 1 uM by patch-clamp technique
[2] = biological target: T1, Potassium voltage-gated channel subfamily A member 5; test: Inhibition of Kv1.5 channel mediated delayed rectifier potassium current by patch-clamp technique
hERG (KCNH2) = hERG (KCNH2) (Homo sapiens, UniProt Q12809); test: Inhibition of hERG at 10 uM; assay type: toxicity
Sequence of hERG (KCNH2) (Q12809 whole entry): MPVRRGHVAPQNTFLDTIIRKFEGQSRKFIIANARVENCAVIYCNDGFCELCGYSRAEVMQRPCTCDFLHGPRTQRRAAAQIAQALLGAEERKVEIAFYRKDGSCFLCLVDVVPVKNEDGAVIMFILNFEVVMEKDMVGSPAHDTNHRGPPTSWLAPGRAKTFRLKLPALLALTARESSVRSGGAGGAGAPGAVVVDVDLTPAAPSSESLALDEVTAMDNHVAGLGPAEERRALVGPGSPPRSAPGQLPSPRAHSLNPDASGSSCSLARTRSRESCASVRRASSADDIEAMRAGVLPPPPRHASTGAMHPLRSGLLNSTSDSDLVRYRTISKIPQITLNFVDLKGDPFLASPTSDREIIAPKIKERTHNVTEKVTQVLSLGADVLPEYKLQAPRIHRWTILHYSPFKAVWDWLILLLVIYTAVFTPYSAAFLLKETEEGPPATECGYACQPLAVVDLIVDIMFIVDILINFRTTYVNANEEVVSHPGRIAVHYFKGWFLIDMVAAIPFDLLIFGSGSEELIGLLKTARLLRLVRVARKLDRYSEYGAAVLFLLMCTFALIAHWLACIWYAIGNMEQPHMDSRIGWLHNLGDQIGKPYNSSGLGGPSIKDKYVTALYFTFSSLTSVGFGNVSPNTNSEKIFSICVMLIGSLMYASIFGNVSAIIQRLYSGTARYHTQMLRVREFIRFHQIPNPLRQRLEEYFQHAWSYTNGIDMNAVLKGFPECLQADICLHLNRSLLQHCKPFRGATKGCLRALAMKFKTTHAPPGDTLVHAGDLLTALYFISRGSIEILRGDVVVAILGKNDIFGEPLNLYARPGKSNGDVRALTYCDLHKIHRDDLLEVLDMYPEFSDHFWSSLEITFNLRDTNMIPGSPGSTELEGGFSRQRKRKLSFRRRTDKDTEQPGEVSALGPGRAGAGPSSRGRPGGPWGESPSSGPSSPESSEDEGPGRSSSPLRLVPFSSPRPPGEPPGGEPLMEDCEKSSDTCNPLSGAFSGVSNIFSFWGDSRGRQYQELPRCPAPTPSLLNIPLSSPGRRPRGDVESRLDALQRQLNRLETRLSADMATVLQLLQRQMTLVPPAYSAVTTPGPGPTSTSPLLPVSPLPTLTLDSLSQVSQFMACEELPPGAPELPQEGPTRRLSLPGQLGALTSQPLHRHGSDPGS

[3] = Aqueous solubility of the compound; assay type: physicochemical; details: buffer
Procedure, shortened: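 Crystalline solid; shake-flask method in 50 mM phosphate-buffered saline, pH 6.8; dissolved compound quantified by LC/MS/MS.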

Canis familiaris = test: Volume of distribution in dog at 20 umol/kg, po; assay type: ADME, organism-based, Canis lupus familiaris; details: in vivo
[4] = Clearance in rat at 20 umol/kg, po; assay type: ADME, organism-based; details: in vivo
[5] = biological target: SCN5A (sodium channel protein type 5 subunit alpha) (Homo sapiens, UniProt Q14524); test: Inhibition of human SCN5A channel at 10 uM
Sequence of SCN5A (sodium channel protein type 5 subunit alpha) (Q14524 whole entry): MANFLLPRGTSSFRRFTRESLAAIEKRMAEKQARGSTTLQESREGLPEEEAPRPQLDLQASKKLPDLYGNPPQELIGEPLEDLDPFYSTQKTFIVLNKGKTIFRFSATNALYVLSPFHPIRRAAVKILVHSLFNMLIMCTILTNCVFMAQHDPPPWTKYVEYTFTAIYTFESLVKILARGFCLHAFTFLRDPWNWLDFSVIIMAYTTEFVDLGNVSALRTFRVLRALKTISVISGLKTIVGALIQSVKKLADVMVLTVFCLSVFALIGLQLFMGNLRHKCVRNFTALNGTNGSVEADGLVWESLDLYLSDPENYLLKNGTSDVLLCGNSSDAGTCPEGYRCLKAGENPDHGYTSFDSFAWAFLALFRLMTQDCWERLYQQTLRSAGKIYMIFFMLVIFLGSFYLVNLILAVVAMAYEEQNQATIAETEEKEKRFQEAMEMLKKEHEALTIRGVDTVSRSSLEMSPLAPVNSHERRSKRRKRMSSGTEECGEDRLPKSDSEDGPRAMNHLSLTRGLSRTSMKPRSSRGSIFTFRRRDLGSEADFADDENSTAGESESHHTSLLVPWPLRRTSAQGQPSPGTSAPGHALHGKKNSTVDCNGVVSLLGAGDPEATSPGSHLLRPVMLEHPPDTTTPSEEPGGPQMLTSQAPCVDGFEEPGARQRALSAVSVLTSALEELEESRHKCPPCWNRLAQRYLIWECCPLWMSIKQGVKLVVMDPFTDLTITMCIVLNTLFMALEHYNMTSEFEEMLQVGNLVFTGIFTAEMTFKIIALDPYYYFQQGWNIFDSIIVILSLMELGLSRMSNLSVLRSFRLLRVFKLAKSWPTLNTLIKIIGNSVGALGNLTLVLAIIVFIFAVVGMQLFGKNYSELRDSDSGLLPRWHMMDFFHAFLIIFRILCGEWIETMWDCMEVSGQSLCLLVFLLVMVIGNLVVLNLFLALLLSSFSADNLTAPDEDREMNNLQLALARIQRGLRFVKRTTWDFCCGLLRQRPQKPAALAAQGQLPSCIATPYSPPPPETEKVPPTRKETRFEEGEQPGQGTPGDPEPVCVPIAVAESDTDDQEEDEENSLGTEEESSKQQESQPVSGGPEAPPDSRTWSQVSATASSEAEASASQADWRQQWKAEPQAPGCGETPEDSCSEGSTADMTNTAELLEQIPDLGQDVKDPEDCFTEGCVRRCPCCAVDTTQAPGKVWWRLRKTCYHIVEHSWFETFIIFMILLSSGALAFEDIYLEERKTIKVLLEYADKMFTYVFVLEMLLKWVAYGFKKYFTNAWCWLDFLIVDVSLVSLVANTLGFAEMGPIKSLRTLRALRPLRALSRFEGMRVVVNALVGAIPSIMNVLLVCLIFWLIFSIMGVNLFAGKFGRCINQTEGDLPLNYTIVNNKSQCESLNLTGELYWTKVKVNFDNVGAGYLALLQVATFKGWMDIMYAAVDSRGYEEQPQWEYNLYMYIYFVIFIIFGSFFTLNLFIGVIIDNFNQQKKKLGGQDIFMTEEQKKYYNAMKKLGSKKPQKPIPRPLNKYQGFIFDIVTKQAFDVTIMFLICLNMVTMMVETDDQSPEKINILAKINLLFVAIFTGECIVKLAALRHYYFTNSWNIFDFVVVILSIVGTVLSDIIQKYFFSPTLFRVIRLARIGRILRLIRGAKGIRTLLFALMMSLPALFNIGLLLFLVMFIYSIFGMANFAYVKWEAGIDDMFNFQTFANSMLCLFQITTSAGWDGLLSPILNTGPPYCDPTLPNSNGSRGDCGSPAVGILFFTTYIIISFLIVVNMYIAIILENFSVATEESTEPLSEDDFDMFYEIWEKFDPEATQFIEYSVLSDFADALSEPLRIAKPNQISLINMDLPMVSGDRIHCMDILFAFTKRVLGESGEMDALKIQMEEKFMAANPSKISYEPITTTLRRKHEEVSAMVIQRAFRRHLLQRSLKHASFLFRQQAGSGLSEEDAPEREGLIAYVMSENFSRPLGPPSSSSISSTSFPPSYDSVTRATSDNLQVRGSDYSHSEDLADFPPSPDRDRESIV

Rattus norvegicus [6] = test: Volume of distribution in rat at 20 umol/kg, po; assay type: ADME, organism-based; details: in vivo
[7] = Oral bioavailability in rat at 20 umol/kg; assay type: ADME, organism-based; details: in vivo
[8] = Clearance in dog at 20 umol/kg, po; assay type: ADME, organism-based, Canis lupus familiaris; details: in vivo
[9] = Oral bioavailability in dog at 20 umol/kg; assay type: ADME, organism-based, Canis lupus familiaris; details: in vivo
[10] = Half life in intra arterial infusion dosed rat at 10 umol/kg; assay type: ADME, organism-based; details: in vivo
[11] = Half life in intra arterial infusion dosed dog at 10 umol/kg; assay type: ADME, organism-based, Canis lupus familiaris; details: in vivo
Rattus norvegicus [12] = species: Rattus norvegicus; test: Inhibition of rat calcium channel GH3 at 10 uM

T1 sequence (P22460 whole entry): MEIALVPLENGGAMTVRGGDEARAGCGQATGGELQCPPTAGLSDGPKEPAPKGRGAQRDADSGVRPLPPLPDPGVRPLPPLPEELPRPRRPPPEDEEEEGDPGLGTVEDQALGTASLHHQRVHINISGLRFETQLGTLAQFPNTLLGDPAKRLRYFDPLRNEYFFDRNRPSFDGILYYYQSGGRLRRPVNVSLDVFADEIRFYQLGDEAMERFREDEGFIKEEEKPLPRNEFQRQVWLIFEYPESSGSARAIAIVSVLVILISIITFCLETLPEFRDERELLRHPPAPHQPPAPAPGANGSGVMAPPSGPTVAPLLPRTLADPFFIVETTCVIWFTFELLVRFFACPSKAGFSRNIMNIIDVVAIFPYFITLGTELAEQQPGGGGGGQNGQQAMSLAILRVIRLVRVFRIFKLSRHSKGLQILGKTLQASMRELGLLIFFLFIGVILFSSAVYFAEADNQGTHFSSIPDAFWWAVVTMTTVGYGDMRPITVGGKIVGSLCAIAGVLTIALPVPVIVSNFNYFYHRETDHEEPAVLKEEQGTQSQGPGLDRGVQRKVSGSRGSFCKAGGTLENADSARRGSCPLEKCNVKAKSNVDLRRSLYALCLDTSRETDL

For `CCc1ccc(S(=O)(=O)N[C@@H]2c3cc(N)ccc3C[C@H]2O)cc1` (racemic), the inhibition [1] was 2%.

In the case of `CCc1ccc(S(=O)(=O)N[C@@H]2c3cc(NC(=O)c4cccc(OC)c4)ccc3CC[C@H]2O)cc1` (racemic), the pIC50 [2] was 6.36.

For `CCc1ccc(S(=O)(=O)N[C@H]2c3cc(NC(=O)c4cccc(OC)c4)ccc3C[C@@H]2O)cc1`, the pIC50 [2] was 6.12.

In the case of `CCc1ccc(S(=O)(=O)N[C@@H]2c3c(cccc3NC(=O)c3cccc(OC)c3)C[C@H]2O)cc1` (racemic), the pIC50 [2] was 6.06.

Molecule `CCc1ccc(S(=O)(=O)N[C@@H]2c3cc(NC(=O)c4cccc(OC)c4)ccc3C[C@H]2O)cc1` [listing 1 of 2 here] has an inhibition at 10 µM (hERG (KCNH2)) of 37%, a solubility [3] of 1.3 µg/mL (≈ 2.79 µM) and a pIC50 [2] of 7.48. The Vd (Canis familiaris) was 1.4 L/kg, the CL/F [4] was 200 mL/min/kg and the inhibition at 10 µM [5] was 15%. The Vd (Rattus norvegicus [6]) was 4 L/kg, the bioavailability [7] was 1% and the CL/F [8] was 12 mL/min/kg. The bioavailability [9] was 5%, the half-life [10] was 24 min and the half-life [11] was 90 min.

Work on `CCc1ccc(S(=O)(=O)N[C@@H]2c3cccc(NC(=O)c4cccc(OC)c4)c3C[C@H]2O)cc1` (racemic) yielded an inhibition [1] of 17%.

Molecule `CCc1ccc(S(=O)(=O)NCc2cccc(NC(=O)c3cccc(OC)c3)c2)cc1` has a solubility ([3]; read-out: Solubility) of 0.8 µg/mL (≈ 1.88 µM) and a pIC50 [2] of 6.62.

`CCc1ccc(S(=O)(=O)N[C@@H]2c3cc(NC(=O)c4cccc(OC)c4)ccc3CCC[C@H]2O)cc1` (racemic) gave a pIC50 [2] of 6.70.

For `CCc1ccc(S(=O)(=O)NC2CCc3ccc(NC(=O)c4cccc(OC)c4)cc32)cc1` (racemic), the solubility ([3]; read-out: Solubility) was < 0.1 µg/mL and the pIC50 [2] was 6.82.

Work on `CCc1ccc(S(=O)(=O)N[C@@H]2c3ccc(NC(=O)c4cccc(OC)c4)cc3C[C@H]2O)cc1` (racemic) yielded an inhibition [1] of 24%.

Work on `CCc1ccc(S(=O)(=O)N[C@@H]2c3cc(NC(=O)c4cccc(OC)c4)ccc3C[C@@H]2O)cc1` (racemic) yielded a pIC50 [2] of 6.52.

`CCc1ccc(S(=O)(=O)N[C@@H]2c3cc(NC(=O)c4cccc(OC)c4)ccc3C[C@H]2O)cc1` (racemic) showed a solubility [3] of 2.9 µg/mL (≈ 6.22 µM) and a pIC50 [2] of 6.80.

`CCc1ccc(S(=O)(=O)N[C@@H]2c3cc(NC(=O)c4cccc(OC)c4)ccc3C[C@H]2O)cc1` [listing 2 of 2 here] showed an inhibition (Rattus norvegicus [12]) of 27%.

In the case of `CCc1ccc(S(=O)(=O)N[C@@H]2c3ccccc3C[C@H]2O)cc1` (racemic), the inhibition [1] was 3%.

Reference: ChEMBL document CHEMBL1139198, “Aryl sulfonamido indane inhibitors of the Kv1.5 ion channel” (Bioorg Med Chem Lett, 2007)
